The species named for data set [1] is Rattus norvegicus. The data set is described as follows: Score value indicates selectivity against the undesired effect on diastolic blood pressure. Type of data set: functional, Artery.
Data set [2] is filed under the species Rattus norvegicus. The data set is described as follows: Total score (SS).
The species named for data set [3] is Cavia porcellus. Nature of the data set: In vitro activity in guinea pig atria was measured as the peak force of contraction (F) of a stimulated left atrium. The conditions noted are these: Cardiac atrium. Type of data set: functional. In outline:
(§1)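 Isolated guinea pig atria in oxygenated buffer at 35 °C. Right atria beat spontaneously; left atria were paced at 2 Hz with 1 ms rectangular pulses and isometric contractions were recorded. Cumulative concentration–response curves were run with up to five concentrations. EC75/EC125 is the concentration giving a 25% decrease/increase from the predrug value, reported as the geometric mean of individual ECs.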

For data set [4], the species on record is Cavia porcellus. The data set is described as follows: In vitro activity in guinea pig atria as the functional refractory period (FRP), which is the shortest interval between a double stimulus causing a double contraction. In outline:
as §1

For data set [5], the species on record is Cavia porcellus. Nature of the data set: Selectivity quotient (F75/SR75). It is filed as functional. In outline:
(§2)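 Atrial selectivity quotients were calculated from the guinea pig atrial EC values as F75/SR75 and FRP125/SR75.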

The species named for data set [6] is Cavia porcellus. Nature of the data set: Score point for the selectivity versus additional effect FRP. Type of data set: functional.
Data set [7] is filed under the species Cavia porcellus. The data set is described as follows: Sum of the scores of decrease of the sinus rate and selectivity versus the decrease in force of contraction. It is filed as functional.
The species named for data set [8] is Rattus norvegicus. The data set is described as follows: Score value indicates desire effect on heart rate. It is filed as functional.
Data set [9] is filed under the species Cavia porcellus. The data set is described as follows: Score value indicates decrease of the sinus rate. Type of data set: functional.
Data set [10] can be described thus: Selectivity quotient (R&T125/HR75); # # means very low (estimated). It is filed as functional. The method, boiled down: (§3)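 Male Wistar rats (280–360 g), urethane-anesthetized (1.25 g/kg ip), breathing spontaneously. Femoral artery pressure gave diastolic pressure; subcutaneous needle ECG gave heart rate and RαT interval (R onset to T apex), analyzed every 30 s. Femoral vein infusion at 0.1 mL/min, concentration raised tenfold every 10 min (3 doses). ED75/ED125 (25% change from predrug) were geometric means; quotients DAP125/HR75 and RαT125/HR75.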

The species entered for data set [11] is Cavia porcellus. Nature of the data set: Score value indicates selectivity versus the decrease in force of contraction. It is filed as functional.
For data set [12], the species on record is Cavia porcellus. The data set is described as follows: Selectivity quotient (FRP125/SR75). It is filed as functional. In outline: as §2
Data set [13] is filed under the species Rattus norvegicus. Nature of the data set: Selectivity quotient (DAP125/HR75).
The test system of data set [14] is Rattus norvegicus. Nature of the data set: In vivo activity in anesthetized rat was measured as the R alpha T-interval of the rat ECG which reflects the time from ventricular excitation to recovery. It is filed as functional, Cardiac ventricle. The method, boiled down: (§4)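 Male Wistar rats (280–360 g) under urethane (1.25 g/kg ip), intubated and breathing spontaneously. Femoral arterial pressure was recorded with needle-electrode ECG, analysed every 30 s. Compound was given by continuous femoral-vein infusion at 0.1 mL/min, with concentration raised tenfold every 10 min (3 doses). ED75/ED125 is the dose giving a 25% decrease/increase from the predrug value, reported as the geometric mean of individual EDs.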

Data set [15] is described as follows: Partition coefficient (logP). The conditions noted are these: octanol/water; read-out: logP. It is filed as physicochemical. In outline:
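Lipophilicity was measured by reversed-phase HPLC. Mobile phase was methanol/0.005 M phosphate buffer pH 4 (60/40) with 0.1% SDS and 0.1 M NaClO4, at 23.0 ± 0.5 °C, with UV detection at 205 nm.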

The species entered for data set [16] is Rattus norvegicus. The data set is described as follows: Score point for the selectivity versus additional effect R&T interval. Type of data set: functional.
The species named for data set [17] is Cavia porcellus. Nature of the data set: In vitro activity in guinea pig atria was measured as rate of spontaneously beating right atrium (SR) which reflects the activity of the sinus node. The conditions noted are these: Cardiac atrium. It is filed as functional. In outline:
as §1

The nature of data set [18]: Selectivity quotient (F75/SR75); # means very high (estimated). Type of data set: functional. In outline:
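Isolated atria in oxygenated buffer at 35 °C. Spontaneously beating right atria gave sinus rate; left atria paced at 2 Hz with 1 ms rectangular pulses gave isometric force of contraction. Cumulative concentration-response curves used up to five concentrations. EC75 (25% decrease from predrug value) was taken as the geometric mean of individual values. Quotient is F75/SR75.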

In data set [19] the test system is Rattus norvegicus. Nature of the data set: In vivo activity in anesthetized rat was measured as the diastolic arterial pressure which provides information on the peripheral resistance of the cardiovascular system and selectivity regarding bradycardia. It is filed as functional, Artery. The method, boiled down:
as §4

Data set [20] concerns Rattus norvegicus. The data set is described as follows: In vivo activity in anesthetized rat was measured as heart rate which provides information on in vivo bradycardic activity. It is filed as functional. In outline: as §4
Data set [21] is filed under the species Rattus norvegicus. Nature of the data set: Selectivity quotient (R&T125/HR75).
Data set [22] in a line: Selectivity quotient (DAP125/HR75); # means very high (estimated). Type of data set: functional. The method, boiled down:
as §3

The nature of data set [23]: Selectivity quotient (FRP125/SR75); # # means very low (estimated). Type of data set: functional.

Results on 5 molecules are retold here after ChEMBL document CHEMBL1131456, “Synthesis, pharmacological characterization, and quantitative structure-activity relationship analyses of 3,7,9,9-tetraalkylbispidines: derivatives with specific bradycardic activity” (J Med Chem, 1998).

Regarding `CCCCCCN1CC2CN(CCCCCC)CC(C1)C2(CC)CCCC` (configuration not stated), the Score in the data set filed under Rattus norvegicus [1] is given as -3; in the data set listed under Cavia porcellus [6] it was 2; in the data set listed under Cavia porcellus [7], 2; in the data set listed under Rattus norvegicus [8], 0; in the data set listed under Cavia porcellus [9] it was 6; in the data set listed under Cavia porcellus [11] it was -4. In the data set filed under Rattus norvegicus [16], the Score was 6. Also, the “total score (SS)” value in the data set filed under Rattus norvegicus [2] is on record as -3. Also, the EC75 in the data set filed under Cavia porcellus [3] was determined as 1.39 µM; in the data set listed under Cavia porcellus [17], 0.6 µM. The EC125 in the data set filed under Cavia porcellus [4] came out at 1.27 µM. Also, the Selectivity quotient was 2.32 in the data set listed under Cavia porcellus [5], “very low” in data set [10], 2.12 in the data set listed under Cavia porcellus [12] and 1 in the data set listed under Rattus norvegicus [13]. Moreover, the ED125 with Rattus norvegicus [14] turned out to be 4 µM/kg. The lipophilicity (logP) in data set [15] is 8.26.
For the molecule `CCCN1CC2CN(CCC)CC(C1)C2(CC)CC`, the Selectivity quotient entry was “#” in data set [18], 0.43 in the data set filed under Cavia porcellus [12], 0.8 in the data set filed under Rattus norvegicus [13] and 0.18 in the data set filed under Rattus norvegicus [21]. Besides, the Score is -3 in the data set listed under Rattus norvegicus [1]; 4 in the data set filed under Cavia porcellus [6]; 3 in the data set filed under Cavia porcellus [7]; 4 in the data set listed under Rattus norvegicus [8]; 3 in the data set filed under Cavia porcellus [9]; 0 in the data set filed under Cavia porcellus [11]. In the data set filed under Rattus norvegicus [16], this molecule showed a Score of 5. Besides, the “total score (SS)” value in the data set filed under Rattus norvegicus [2] was found to be 1. For the same molecule, the ED125 in the data set on Rattus norvegicus [19] turned out to be 10 µM/kg; with Rattus norvegicus [14], 2.1 µM/kg. In the data set filed under Cavia porcellus [4], the EC125 came out at 1.52 µM. The molecule further yielded an ED75 in the data set on Rattus norvegicus [20] of 12 µM/kg. The logP in [15] amounted to 3.85. Moreover, in the data set listed under Cavia porcellus [17], the 75% effect level (EC75) was put at 3.53 µM.
Turning to `CCC1(C)C2CN(CC3CCCCC3)CC1CN(CC1CCCCC1)C2` (configuration not stated), the Selectivity quotient entry is “#” in [22], 0.76 in the data set filed under Cavia porcellus [5], 0.11 in the data set listed under Cavia porcellus [12] and 0.5 in the data set filed under Rattus norvegicus [21]. The Score was 0 in the data set listed under Rattus norvegicus [1]; 5 in the data set filed under Cavia porcellus [6]; -3 in the data set listed under Cavia porcellus [7]; 4 in the data set listed under Rattus norvegicus [8]; 3 in the data set filed under Cavia porcellus [9]; -6 in the data set listed under Cavia porcellus [11]. In addition, the Score in the data set filed under Rattus norvegicus [16] came to 3. In addition, the “total score (SS)” value in the data set listed under Rattus norvegicus [2] stood at 4. Besides, the EC75 in the data set filed under Cavia porcellus [3] is 4.69 µM; in the data set filed under Cavia porcellus [17], 6.2 µM. This molecule also had an EC125 in the data set filed under Cavia porcellus [4] of 0.68 µM. The molecule further returned an ED125 with Rattus norvegicus [14] of 5.5 µM/kg. Further, in data set [15], the logP was found to be 6.65.
For the molecule `CCCCCCN1CC2CC(CN(C)C2)C1`, the Score was -3 in the data set filed under Rattus norvegicus [1]; 6 in the data set listed under Cavia porcellus [6]; -5 in the data set listed under Cavia porcellus [7]; 1 in the data set listed under Rattus norvegicus [8]; 0 in the data set listed under Cavia porcellus [9]; -5 in the data set listed under Cavia porcellus [11]. In the data set listed under Rattus norvegicus [16], this molecule came in with a Score of 5. Also, in the data set listed under Rattus norvegicus [2], the “total score (SS)” value is recorded as -2. It took 83.8 µM to reach the 75% level in the data set listed under Cavia porcellus [3] (EC75). The molecule further displayed an EC125 in the data set listed under Cavia porcellus [4] of 1.4 µM. Besides, the ED75 in the data set on Rattus norvegicus [20] came out at 46 µM/kg. Besides, the Selectivity quotient in the data set listed under Cavia porcellus [5] was 1; in data set [23], “very low”; in the data set listed under Rattus norvegicus [13] it was 1; in the data set filed under Rattus norvegicus [21], 0.18. Further, the ED125 in the data set on Rattus norvegicus [14] stood at 8.4 µM/kg. Moreover, in data set [15], the logP is 3.18.
Take `C1CCC2(C1)C1CN(CC3CC3)CC2CN(CC2CC2)C1` [TEDISAMIL]: the Selectivity quotient entry was “#” in data set [22], 37.6 in the data set filed under Cavia porcellus [5], 0.56 in the data set listed under Cavia porcellus [12] and 0.47 in the data set listed under Rattus norvegicus [21]. The Score in the data set filed under Rattus norvegicus [1] is reported as 0; in the data set listed under Cavia porcellus [6], 3; in the data set listed under Cavia porcellus [7], 5; in the data set listed under Rattus norvegicus [8] it was 5; in the data set filed under Cavia porcellus [9], 5; in the data set filed under Cavia porcellus [11], 0. In the data set filed under Rattus norvegicus [16], the Score is 4. In addition, the “total score (SS)” value in the data set listed under Rattus norvegicus [2] worked out at 5. In addition, the concentration for an effect of 75% (EC75) in the data set listed under Cavia porcellus [3] was 49 µM; in the data set filed under Cavia porcellus [17] it was 1.3 µM. Further, the EC125 in the data set filed under Cavia porcellus [4] was 0.76 µM. The molecule further displayed an ED75 in the data set on Rattus norvegicus [20] of 5.3 µM/kg. Further, the ED125 in the data set with Rattus norvegicus [14] turned out to be 2.5 µM/kg. The logP in data set [15] is 4.19.
